Experimental data taken from the array DNA melting data of Ke et al. (doi:10.1101/2024.01.08.574731).

What was measured:
[1] = folding enthalpy; higher = less favourable; fluorescence melt of hairpins on a sequencing array, two-state fit; settings: sodium 0.088 M
In short: (§1)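 Cy3 fluorescence of library hairpins on a sequenced MiSeq flow cell, with annealed Cy3 and quencher oligos, was imaged in 50 mM Na-HEPES pH 8.0, 25 mM NaCl in 2.5 °C steps up to 60 °C. Signals were normalised to pre-quench Cy3 and to control variants. Melting temperature and folding enthalpy came from bootstrapped two-state fits, inverse-variance combined over four replicates. Fitted temperatures were raised by 9.35 °C to match UV melts.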

[2] = melting temperature; fluorescence melt of hairpins on a sequencing array, two-state fit, raised by 9.35 °C to match UV melts; settings: sodium 0.088 M
In short: as §1

| Sequence | folding enthalpy [1] [kcal/mol] | Tm [2] [°C] |
| --- | --- | --- |
| GCGATTACTCGC ((((....)))) | -23.7 | 49.3 |
| GATCCAAGAGTGGATC ((((((....)))))) | -28.6 | 46 |
| GTTGACGAAAGTCACAAC ((((((....)))..))) | -9.62 | 36.2 |
| GGTTCCGGAAACGGAGCC ((.((((....)))).)) | -41.6 | 58.4 |
| GGACTAGGAAACTAGTTC (.(((((....))))).) | -31.9 | 41.3 |
| GATCGGGCTACCGATC ((((((....)))))) | -36.7 | 67.7 |
| GGTCGGGGAAACTCGACC (((((.(....).))))) | -42.8 | 58 |
| GCTTGGCGAAAGCCCCGC ((..(((....)))..)) | -12 | 35.8 |
| GATCTATGAATAGATC ((((((....)))))) | -32.6 | 43.2 |
| GATCCACAGCTGGATC ((((((....)))))) | -31.7 | 47.6 |
| GGCCGCCCGAAAGGGGCC (((..(((....)))))) | -15 | 62 |
| AGTTGGAAACAACT (((((....))))) | -19.9 | 43.2 |
| GATACGGGAAACCGTGTC ((.((((....)))).)) | -30.7 | 49.2 |
| GATCAATAGTTTGATC ((((((....)))))) | -30.6 | 42.7 |
| GACTTCCGAAAGGATGTC (((.(((....))).))) | -40.7 | 52.8 |
| GGTTTCGAAAGAAATACC ((((((....)))..))) | -19.6 | 32.7 |
| GTTCTTGGAAACAAGGAC ((.((((....)))).)) | -23.9 | 44.6 |
| GGCCCAGCGAAAGCTGCC (((..(((....)))))) | -8.49 | 36 |
| GCCGGGACGAAAGTCGGC (((..(((....)))))) | -29.8 | 60.9 |
| GTACTCGAAAGAGCTAC ((((((....))).))) | -16.4 | 35 |
| GGTACCGAAAGGTCACC ((((((....))).))) | -17.7 | 46.8 |
| GCTCCGCGAAAGCGCAGC (((.(((....))).))) | -29.8 | 45.5 |
| GCAAAGCCGAAAGGCTGC (((..(((....)))))) | -14.2 | 54 |

| Sequence | folding enthalpy [1] [kcal/mol] | Tm [2] [°C] |
| --- | --- | --- |
| GCTAGGCGAAAGCACAGC (((..((....))..))) | -19.4 | 46.3 |
| GCGATCGTTCGC ((((....)))) | -29 | 50.4 |
| GTGACCGAAAGGTGACAC ((((((....)))..))) | -16 | 42.8 |
| GTACAGGGAAACTTGTGC (.(((.(....).))).) | -16 | 27.9 |
| GCCCACGAAAGTGCTGGC ((((((....)))..))) | -18.9 | 47.4 |
| GGGAACGAAAGTTGCCC ((((((....))).))) | -28.6 | 53 |
| GTTGCCGAAAGGCCAAAC ((((((....)))..))) | -10.3 | 26.9 |
| GATCCATGAGTGGATC ((((((....)))))) | -35.3 | 55 |
| GATACGGGAAACCGCATC (((.(((....))).))) | -24.8 | 41.4 |
| GCCAAAACGAAAGTTGGC (((..(((....)))))) | -30.7 | 51.4 |
| GTGATCGGAAACGATCGC (.(((((....))))).) | -36.4 | 57.6 |
| CGTTCCGGAAACGGACG (((.(((....)))))) | -30.8 | 49.9 |
| GCTAGTGGAAACACCAGC (((.(((....))).))) | -23.6 | 39.2 |
| GGCGCATCGAAAGATGCC (((..(((....)))))) | -9.42 | 45.2 |
| GGTCTGGGAAACCGGATC (.((.((....)).)).) | -23.2 | 40 |
| GCGATTTGTCGC ((((....)))) | -23.5 | 54 |
| GACACCCCGAAAGGGGTC (((..(((....)))))) | -6.64 | 37.7 |
| GATCCCCGCGGGATC ((((((...)))))) | -34.5 | 65.9 |
| CGCACGGAAACGTTTGCG ((((((....)))..))) | -29.5 | 44.1 |
| GGCCTGGGAAACCGGGTC (.((.((....)).)).) | -27.7 | 49 |
| GGTCTGGGAAACCAGACC (((((((....))))))) | -47.2 | 67.7 |
| GAAGGTGGAAACGCCTTC (((((.(....).))))) | -31.9 | 51.9 |
| CGCGGACCGATCCGCG ((((((....)))))) | -36.5 | 68.5 |

| Sequence | folding enthalpy [1] [kcal/mol] | Tm [2] [°C] |
| --- | --- | --- |
| GCGGGAGGAAACTTCCGC ((((.((....)).)))) | -40.1 | 58.6 |
| GGTTGTGGAAACATAGCC ((.(.((....)).).)) | -19.1 | 31.6 |
| GCTTTGCGAAAGCAGTGC ((..(((....)))..)) | -13.8 | 38.4 |
| GCCGCAGGAAACTGCAGC ((.((((....)))).)) | -19 | 49 |
| GCGTTGCGAAAGCACGGC ((..(((....)))..)) | -13.6 | 58.9 |
| GGTGTTGGAAACAACACC (((((((....))))))) | -38.4 | 66.5 |
| GCGGTAGGAAACTATCGC (((.(((....))).))) | -37.9 | 53.7 |
| GCACAACGAAAGTTATGC (((.(((....))).))) | -34.9 | 44.5 |
| GACTCTGGAAACAGGGTC (((.(((....))).))) | -30.7 | 49.4 |
| GAGTCGGGAAACTGGCTC (((.(.(....).).))) | -25.8 | 43.4 |
| GGTTGCGAAAGCATTACC ((((((....)))..))) | -17.7 | 37.8 |
| GTCCAACGAAAGTTCGAC (((.(((....))).))) | -27 | 35.9 |
| GATCCGTTGCCGGATC ((((((....)))))) | -46.8 | 58.4 |
| GCGTACGGAAACATACGC (((((.(....).))))) | -33.8 | 46.8 |
| GTGCAGGGAAACCTGCGC (.(((((....))))).) | -26.2 | 58.9 |
| GTGAACGAAAGTTACCAC ((((((....)))..))) | -15.3 | 26 |
| GATCGTCTAGACGATC ((((((....)))))) | -37.2 | 59.7 |
| GTTAGAGAAATCTAAC ((((((....)))))) | -27.9 | 38.4 |
| GGGTGGGGAAACTCGCCC (((.(.(....).).))) | -30.9 | 47.6 |
| GCTATCGAAAGATCCAGC ((((((....)))..))) | -13.3 | 26.1 |
| GATCGACCGTTCGATC ((((((....)))))) | -46 | 50.7 |
| GCTCCGCGAAAGCGGCGC ((.((((....)))).)) | -18.6 | 65.1 |
| GCGAAGCGAAAGCTCGC (((.(((....)))))) | -24.3 | 67.1 |
